According to ChEMBL document CHEMBL3421626, “Prenylated benzophenones from Triadenum japonicum” (2015):
Converted amounts (≈) assume the structure as drawn. Numbered stars: 1 amine (or outer) side, 2 acyl side, 3 side chain; on linkers, the order of the positions; unused ones are H or OH. Bridge positions count the residues as written; N and C are the ends. Square brackets hold non-standard residues; d marks the D form. Peptide text beside a SMILES is read from it. * marks the point of attachment. hTyr(3S-OH,4S-OH,3'-OSO3H) = N[C@H](C(=O)O)[C@H](O)[C@@H](O)c1ccc(O)c(OS(=O)(=O)O)c1; Orn(4R-OH,5R-OH) = O=C([C@H](C[C@@H](O)[C@@H](O)N[*:3])N[*:1])[*:2]; Pro(3S-OH,4S-Me) = C[C@H]1CN[C@H](C(=O)O)[C@H]1O; X1 = CCCCCOc1ccc(-c2cc(-c3ccc(C(=O)*)cc3)no2)cc1; Gln(3R-OH) = NC(=O)C[C@@H](O)[C@H](N)C(=O)O; Hyp = O=C(O)[C@@H]1C[C@@H](O)CN1

How the values were obtained:
Type in all cases: functional
Bacillus subtilis = assay: Antimicrobial activity against Bacillus subtilis assessed as reduction in bacterial growth incubated for 48 hrs by microbroth dilution method
Method in brief: (§1)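 Panel assay run per a previously reported protocol. Amphotericin B, micafungin, hygromycin B and kanamycin served as control agents across the organism panel.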

Staphylococcus aureus = assay: Antimicrobial activity against Staphylococcus aureus assessed as reduction in bacterial growth incubated for 48 hrs by microbroth dilution method; method in brief: as §1
Micrococcus luteus = assay: Antimicrobial activity against Micrococcus luteus assessed as reduction in bacterial growth incubated for 48 hrs by microbroth dilution method; method in brief: as §1
[1] = test system: Trichophyton mentagrophytes; assay: Antimicrobial activity against Trichophyton mentagrophytes IFM62679 assessed as reduction in […] growth incubated for 48 hrs by microbroth dilution method; conditions: IFM62679, 48 h; method in brief: as §1
Escherichia coli = assay: Antimicrobial activity against Escherichia coli assessed as reduction in bacterial growth incubated for 48 hrs by microbroth dilution method; method in brief: as §1
Aspergillus niger = assay: Antimicrobial activity against Aspergillus niger IFM62678 assessed as reduction in […] growth incubated for 48 hrs by microbroth dilution method; conditions: IFM62678, 48 h; method in brief: as §1
Candida albicans = assay: Antimicrobial activity against Candida albicans IFM62680 assessed as reduction in […] growth incubated for 48 hrs by microbroth dilution method; conditions: IFM62680, 48 h

Row | MIC (Bacillus subtilis) [µg/mL] | MIC (Staphylococcus aureus) [µg/mL] | MIC (Micrococcus luteus) [µg/mL] | MIC (Escherichia coli) [µg/mL] | SMILES | IC50 [1] [µg/mL] | IC50 (Aspergillus niger) [µg/mL] | IC50 (Candida albicans) [µg/mL]
1 | < 0.1 | < 0.1 | 1 (≈ 2.06 µM) | < 0.1 | NC[C@H]1O[C@H](O[C@H]2[C@H](O)[C@@H](O[C@H]3O[C@H](CO)[C@@H](O)[C@H](N)[C@H]3O)[C@H](N)C[C@@H]2N)[C@H](O)[C@@H](O)[C@@H]1O [KANAMYCIN] | 7.8 (≈ 16.1 µM) | 31.3 (≈ 64.6 µM) | > 62.5
2 | 0.5 (≈ 0.394 µM) | 0.5 (≈ 0.394 µM) | 7.8 (≈ 6.14 µM) | > 62.5 | CCCCCOc1ccc(-c2cc(-c3ccc(C(=O)N[C@H]4C[C@@H](O)[C@@H](O)NC(=O)[C@@H]5[C@@H](O)[C@@H](C)CN5C(=O)[C@H]([C@H](O)CC(N)=O)NC(=O)[C@H]([C@H](O)[C@@H](O)c5ccc(O)c(OS(=O)(=O)O)c5)NC(=O)[C@@H]5C[C@@H](O)CN5C(=O)[C@H]([C@@H](C)O)NC4=O)cc3)no2)cc1 [MICAFUNGIN] (X1-[Orn(4R-OH,5R-OH)]T[Hyp][hTyr(3S-OH,4S-OH,3'-OSO3H)][Gln(3R-OH)][Pro(3S-OH,4S-Me)]; lactam 1-C) | < 0.1 | < 0.1 | < 0.1

More lines, now with the values behind:

Row | SMILES | MIC (Bacillus subtilis) [µg/mL] | MIC (Staphylococcus aureus) [µg/mL] | MIC (Micrococcus luteus) [µg/mL] | MIC (Escherichia coli) [µg/mL] | IC50 [1] [µg/mL] | IC50 (Aspergillus niger) [µg/mL] | IC50 (Candida albicans) [µg/mL]
3 | C[C@@H]1[C@H](O)[C@@H](C)/C=C/C=C/C=C/C=C/C=C/C=C/C=C/[C@H](O[C@@H]2O[C@H](C)[C@@H](O)[C@H](N)[C@@H]2O)C[C@@H]2O[C@](O)(C[C@@H](O)C[C@@H](O)[C@H](O)CC[C@@H](O)C[C@@H](O)CC(=O)O[C@H]1C)C[C@H](O)[C@H]2C(=O)O [AMPHOTERICIN B] | > 31.2 | > 31.2 | > 31.2 | > 31.2 | 3.9 (≈ 4.22 µM) | 1.8 (≈ 1.95 µM) | 1 (≈ 1.08 µM)
4 | CC(C)=CC[C@]12C[C@H]3C[C@@H](C(C)(C)OO)OO[C@]3(C)C[C@](CC=C(C)C)(C1=O)C(O)=C(C(=O)c1ccccc1)C2=O | – | – | – | – | – | – | 8 (≈ 14.1 µM)
5 | CN[C@H]1C[C@@H](N)[C@H](O)[C@@H](O[C@@H]2O[C@H](CO)[C@H](O)[C@H]3O[C@@]4(O[C@H]23)O[C@H]([C@H](N)CO)[C@H](O)[C@H](O)[C@H]4O)[C@@H]1O | 2 (≈ 3.79 µM) | 0.5 (≈ 0.948 µM) | 1 (≈ 1.9 µM) | 2 (≈ 3.79 µM) | 1 (≈ 1.9 µM) | 1 (≈ 1.9 µM) | 3.9 (≈ 7.39 µM)
6 | CC(C)=CC[C@@H]1C[C@@]2(CC=C(C)C)C(=O)C3(CC=C(C)C)C[C@]1(C)[C@]2(O)/C(=C(/O)c1ccccc1)C3=O | 16 (≈ 31.8 µM) | 16 (≈ 31.8 µM) | 32 (≈ 63.7 µM) | 8 (≈ 15.9 µM) | 8 (≈ 15.9 µM) | 16 (≈ 31.8 µM) | 32 (≈ 63.7 µM)
